From PubChem BioAssay
This is a sample that favours compounds with a hit; in the whole collection about 2.5% have one here.
MEKK3 PB1 HTS – raises or lowers MEK5 binding to the human MEKK3 PB1 domain. Q99759. bead-based flow cytometry, Alexa488-MEK5 binding to MEKK3; actives lie on both sides; 0 = blocked by unlabeled MEK5, 100 = vehicle. binding response (% of control), % at 10 µM. 1.4% of 290,000 active. AID 1529;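 active means binding response more than 3 SD above or below the average of its plate-row segment, actives on both sides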;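 further: Alexa488 bead fluorescence after subtracting the streptavidin-only scavenger bead signal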
Rce1 inh – blocks yeast Ras-converting enzyme. Q03530. yeast membranes, quenched prenylated peptide cleavage fluorescence. calls only. 0.27% of 290,000 active;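 active means fall in fluorescence gain of 50% or more versus controls, with final raw signal at or below 3038400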;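 further: plate controls were neutral control wells for no effect and wells lacking membranes for full effect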
Target sequence (Q03530 whole entry, looked up): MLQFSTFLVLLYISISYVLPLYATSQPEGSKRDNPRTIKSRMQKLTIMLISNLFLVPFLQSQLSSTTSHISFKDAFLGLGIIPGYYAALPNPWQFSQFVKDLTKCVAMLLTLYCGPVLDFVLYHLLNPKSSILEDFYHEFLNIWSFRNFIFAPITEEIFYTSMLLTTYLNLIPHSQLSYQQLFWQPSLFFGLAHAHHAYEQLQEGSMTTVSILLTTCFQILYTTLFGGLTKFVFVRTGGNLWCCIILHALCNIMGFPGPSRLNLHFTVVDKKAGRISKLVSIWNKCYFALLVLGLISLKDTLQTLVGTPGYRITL
UCH37 inh – blocks the human deubiquitinase UCH37 | purified proteasome/UCH37, Ub-AMC cleavage fluorescence | inhibition, % (no concentration beside the values) | 0.33% of 330,000 active | AID 588478;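 active means mean inhibition over replicate wells above about 20%, limit read from the data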;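 further: 0% = compound-free wells with enzyme and 100% = wells lacking proteasome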
Target sequence (Q9Y5K5 whole entry, looked up): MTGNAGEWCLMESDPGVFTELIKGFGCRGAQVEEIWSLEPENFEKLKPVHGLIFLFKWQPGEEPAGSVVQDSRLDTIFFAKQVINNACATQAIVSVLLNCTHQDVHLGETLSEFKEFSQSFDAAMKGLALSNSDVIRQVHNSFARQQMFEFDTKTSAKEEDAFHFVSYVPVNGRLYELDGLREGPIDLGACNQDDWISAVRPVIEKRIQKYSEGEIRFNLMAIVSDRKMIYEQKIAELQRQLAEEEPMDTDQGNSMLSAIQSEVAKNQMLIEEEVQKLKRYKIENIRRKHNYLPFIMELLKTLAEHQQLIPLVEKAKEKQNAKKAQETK
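Material: human UCH37 enzyme supplied as purified proteasome complex. Measure: % inhibition of Ub-AMC cleavage fluorescence. Medium: pH 7.4 Tris-HCl (50 mM) with ovalbumin, ATP-MgCl2, DTT. Times: 30 min preincubation with enzyme, 25 min cleavage at room temperature. Detection: AMC fluorescence intensity at 355/460 nm.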
T cell modulator – T cell immune modulation candidate; 2C CD8+ T cell-vesicle binding, flow cytometry; hits give low values; response (vesicle binding), % at 7 µM; AID 2052; 0.068% of 330,000 active;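 active means response, share of CD8 T cells binding vesicles, and their 90th percentile fluorescence all below set limits, cut at about 80% in these data, passing the limit was not always enough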;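 further: values below 100% mean blocked vesicle binding to the CD8+ T cells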
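material = purified 2C TCR transgenic mouse naive CD8+ T cells | controls = Unloaded micro-vesicles (low), QL9 vesicles with 0.7% DMSO (high) | detection = cytometric PE anti-B7-1 and Alexa647 anti-CD8 signals after 1% paraformaldehyde fixation | incubation = binding step 1.5 h, 37 °C, antibody labelling 20 min, ice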
MEKK2 mut-MEK5 – signal of MEK5 binding to mutant human MEKK2 PB1 domain; bead flow cytometry, Alexa488-MEK5 binding to MEKK2 mutant; AID 1530; 0.35% of 290,000 active; percent response, % at 10 µM; in the data active means percent response above about 24%, passing the limit was not always enough
MEKK2wt PB1 HTS – raises or lowers MEK5 binding to wildtype human MEKK2 PB1 domain; Q9Y2U5; bead flow cytometry, Alexa488-MEK5 binding to MEKK2 WT; actives lie on both sides; binding response (% of control), % at 10 µM; 1.1% of 290,000 active; AID 1531; in the data active means binding response below about 67% or above about 130%
* marks the source's active call; other numbers are inactive results; i = inactive; / = no result shown; + = active, no number; [ ] = dose if it differs, or a comment.

SMILES	MEKK3 PB1 HTS	Rce1 inh	UCH37 inh	T cell modulator	MEKK2 mut-MEK5	MEKK2wt PB1 HTS
O=C(O)c1cc2c(ccc3ccccc32)oc1=O	98	+	i	253	-2	95
Cc1ccc(Nc2ccc(C(N)=O)cc2[N+](=O)[O-])cc1C	106	i	26*	176	3	101
Cc1ccc2sc(N(CCCN(C)C)C(=O)CCS(=O)(=O)c3ccccc3)nc2c1C	107	i	/	367	16	151*
CC1(C)CC(=O)C2=C(C1)N(Cc1ccco1)C(=O)C2(NC(=O)c1cccnc1)C(F)(F)F (stereo not drawn)	56*[inhibitor]	i	-1	191	-15	66
COc1cc(/C=C/c2[nH]c(=O)[nH]c(=O)c2[N+](=O)[O-])cc([N+](=O)[O-])c1O	91	i	21*	86	-1	90
O=C1CC(c2ccccc2)CC(O)=C1C=NCCCO (stereo not drawn)	100	i	22*	320	8	97
CN(C)CCNc1ncnc2oc(-c3ccccc3)c(-c3ccccc3)c12	109	+	-24	142	17	122
COc1cc(C(=O)Nc2nnc(-c3sccc3C)s2)cc(OC)c1OC	107	i	-51	80*	2	101
COc1ccc2nc(C)cc(NCc3cccc(C(F)(F)F)c3)c2c1	104	i	-18	273	16	154*
CCOc1ccc(NC(=O)Cn2c(=O)oc3ccccc32)cc1	98	i	30*	256	1	98
O=C(CNC(=O)C(c1ccccc1)c1ccccc1)NN=Cc1ccc(O)cc1O	/	/	-2	/	/	/
S=C(Nc1ccccn1)c1ccccn1	106	i	1	12*	12	107
O=[N+]([O-])c1ccc(C=NN2CCCCC2)cc1	/	/	5	/	/	/
Cn1nnnc1SCC(=O)Nc1ccccc1Br	103	i	3	308	10	116
N=c1oc2cc(O)ccc2cc1C(=O)Nc1nc2ccccc2s1	96	+	i	605	11	91
CCN(Cc1ccccc1)S(=O)(=O)c1ccc(C(=O)N(CCCN(C)C)c2nc3c(C)c(C)ccc3s2)cc1	/	+	2	262	/	/
CCCCN(CC)CCCNC(=S)Nc1ccc2nc(N3CCN(CC)CC3)cc(C)c2c1	115	i	-1	171	16	138*
COC(=O)C(C)n1cnc2c(cnn2-c2ccc(Cl)cc2)c1=O (stereo not drawn)	100	i	30*	173	-2	97
CCc1nnc(NC(=O)c2ccc(NS(=O)(=O)c3ccccc3)cc2)s1	82	+	-2	376	-4	81
CCNC(=O)C1=C(O)c2sccc2N(C)S1(=O)=O	104	i	6	172	1	97
O=c1c(=NNc2ccccc2Cl)c(=O)c2ccccc12	77*[inhibitor]	/	7	/	-12	88
CCc1ccc(NC(=O)CC(C)=NNC(=O)COc2ccccc2C)cc1	/	/	0	/	/	/
COC(=O)c1[nH]c2ccc(C)cc2c1NC(=O)CN1CCCc2ccccc21	92	i	-4	294	15	-9.0*
O=C(O)c1ccc(-n2c(O)c(C=C3N=c4ccccc4=N3)sc2=S)cc1	98	i	9	107	-7	78
CCN(CC)CCCNC(=O)c1cn(C)c(=O)c2c1c1ccccc1n2C	95	i	-90	227	-4	97
SMILES	MEKK3 PB1 HTS	Rce1 inh	UCH37 inh	T cell modulator	MEKK2 mut-MEK5	MEKK2wt PB1 HTS
S=C(NCCc1ccccc1)N1CCc2ccccc2C1	89	i	22*	759	-13	80
O=C(OCCNc1nc(-c2ccccc2)nc2ccccc12)c1cccnc1	92	i	0	193	-1	99
COc1cccc(NC(=O)c2ccc(NC(C)=O)cc2)c1	97	i	26*	426	-2	98
Nc1ccccc1Nc1cc(-c2ccccc2)nn1-c1ccccc1	112	i	0	207	3	107
COc1cc(OC)c2ccc(=O)oc2c1C(CC(=O)N1CCCC(C)C1)c1ccc2c(c1)OCO2 (stereo not drawn)	81	i	-6	872	-16	84
COc1ccccc1CNCC(O)(c1ccc(F)cc1)c1ccc(F)cc1	94	i	2	265	1	101
CCOc1ccc(NCc2cccn2-c2nnc(N3CCC(C(=O)NCCCN4CCCCC4CC)CC3)s2)cc1 (stereo not drawn)	104	i	1	303	24*	133
CCC(=O)Nc1ccc(C(=O)N/N=C/c2c(C)[nH]c3ccccc23)cc1	92	i	/	193	45	35*
CCOC(=O)NN=Cc1cccc(Cl)c1Cl	/	/	4	/	/	/
O=C(N/N=C/c1ccc(N2CCCC2)c([N+](=O)[O-])c1)c1cccnc1	101	i	/	393	-7	94
COc1ccccc1C(=O)Nc1ccc2c(c1)nc1n2CCN(C2CCCCC2)C1	92	i	-8	406	12	-12*
CC1CCC(C(C)C)C(OC(=O)Cn2c(-c3ccccc3)[n+](C)c3ccccc32)C1 (stereo not drawn)	99	i	3	522	-2	103
CC(C)(C)c1cc(CCC(=O)N2CCC2)cc(C(C)(C)C)c1O	105	i	6	312	25*	118
Nc1nonc1-n1nnc(C(=O)NN=Cc2ccc3c(c2)OCO3)c1-c1ccccc1	/	/	-77	/	/	/
C=CCOc1ccc(CN(C)CC(O)COc2cccc3ccccc23)cc1 (stereo not drawn)	107	/	5	476	14	142*
CCn1cc(C=NNC(=O)c2cc(-c3ccccc3OC)nc3ccccc23)c(C)n1	/	/	7	/	/	/
COc1ccc2c(c1)c1ncn(CCN3CCCC3)c(=O)c1n2C	102	+	-251	214	0	102
CC(Nc1cccc2ccccc12)C(=O)NN=Cc1ccc([N+](=O)[O-])cc1 (stereo not drawn)	/	/	3	/	/	/
COC(=O)C1(CCSC)NC(c2ccccc2OC)C2C(=O)N(C)C(=O)C21 (stereo not drawn)	92	i	2	421	-2	87
COc1cc(OC)c2ccc(=O)oc2c1C(CCN1CCCC(C)C1)c1ccc(N(C)C)cc1 (stereo not drawn)	96	i	-1	385	2	104
CCCCC(=O)NN=C(C)CC(=O)Nc1cc(Cl)ccc1OC	/	/	1	/	/	/
CCCCN1C(=O)/C(=C/C=C2/CC(C)(C)CN2C)SC1=S	91	i	9	584	-3	79
O=C(NN=Cc1ccc(F)cc1)c1cc(OCC(F)(F)F)ccc1OCC(F)(F)F	/	/	1	/	/	/
Nc1nonc1-n1nnc(C(=O)NN=Cc2cccnc2)c1-c1cccs1	/	/	5	/	/	/
